Data taken from ChEMBL document CHEMBL3393009 (J Med Chem, 2015).

What was measured:
[1] = Clearance in human liver microsomes; type: ADME; conditions: read-out: CLH
How it was run: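 Human liver microsomal clearance.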

[2] = biological target: T1, Serine/threonine-protein kinase 3 (Homo sapiens, UniProt Q13188); test: Inhibition of human recombinant MST2 using Ser/Thr peptide 7 substrate after 45 mins by Z-Lyte assay
T1 sequence (Q13188 whole entry): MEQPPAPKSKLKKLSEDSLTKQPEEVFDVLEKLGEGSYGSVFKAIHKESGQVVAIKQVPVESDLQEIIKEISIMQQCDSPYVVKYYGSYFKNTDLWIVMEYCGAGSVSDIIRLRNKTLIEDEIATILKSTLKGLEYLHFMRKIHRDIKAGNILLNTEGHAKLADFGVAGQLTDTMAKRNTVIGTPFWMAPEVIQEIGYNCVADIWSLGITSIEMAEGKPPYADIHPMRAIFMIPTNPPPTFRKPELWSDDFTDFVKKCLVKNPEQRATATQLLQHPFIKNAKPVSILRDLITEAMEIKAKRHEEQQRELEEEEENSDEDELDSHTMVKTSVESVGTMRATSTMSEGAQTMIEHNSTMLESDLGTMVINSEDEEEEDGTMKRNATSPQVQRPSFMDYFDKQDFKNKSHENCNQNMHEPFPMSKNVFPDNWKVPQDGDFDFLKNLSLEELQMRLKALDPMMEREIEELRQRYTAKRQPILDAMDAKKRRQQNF

[3] = Tmax in dog at 5 mg/kg, po; type: ADME, organism-based, Canis lupus familiaris; design: dose 5 mg/kg, route oral; conditions: in vivo
Mus musculus = test: Inhibition of LRRK2 […] mutant […] phosphorylation in BAC-transgenic mouse at 3 to 100 mg/kg, sc measured after 90 mins post dose; type: functional; conditions: dose mg/kg 3-100; route subcutaneous
How it was run: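 Mice given compound subcutaneously in 10% NMP/20% SBECD vehicle: four-month-old C57BL/6J (wild type) or seven-month-old LRRK2 BAC-Tg G2019S. Tissues collected 90 min after dose. pS935, and pS1292 (custom antibody) in transgenic brain, read by Western blot of brain/kidney lysates against vehicle controls. Mean ± SEM.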

[4] = Toxicity in Wistar Han rat at 6 to 60 mg/kg, po bid for 14 days; type: organism-based; design: dose 6-60 mg/kg, route oral; conditions: in vivo
How it was run: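 Exploratory 14-day study in Wistar Han rats (200–300 g, 8–11 weeks old at start). Dosing was by oral gavage twice daily in 10% propylene glycol/20% PEG400/70% 9.5% methocellulose. Unbound plasma exposure was measured on days 1 and 11. Endpoints were RBC parameters, electrolytes, food consumption, body weight, clinical chemistry, urinary renal biomarkers and kidney appearance.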

Rattus norvegicus [5] = test: Toxicity in Wistar Han rat assessed as changes in body weight at 6 to 60 mg/kg, po bid for 14 days; type: organism-based; design: dose 6-60 mg/kg, route oral; conditions: in vivo, 336 h
How it was run: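 Wistar Han rats (200–300 g, 8–11 weeks) dosed by oral gavage twice daily for 14 days. Vehicle: 10% propylene glycol/20% PEG400/70% methylcellulose solution. RBC parameters, electrolytes, food consumption, body weight, clinical chemistry and urinary biomarkers recorded.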

Rattus norvegicus [6] = test: fCmax in Wistar Han rat at 6 mg/kg, po bid for 14 days; type: ADME, organism-based; design: dose 6 mg/kg, route oral; conditions: in vivo, 336 h
Rattus norvegicus [7] = test: fCmax in Wistar Han rat at 60 mg/kg, po bid for 14 days; type: ADME, organism-based; design: dose 60 mg/kg, route oral; conditions: in vivo, 336 h
Rattus norvegicus [8] = test: fAUC in Wistar Han rat at 60 mg/kg, po bid for 14 days; type: ADME, organism-based; design: dose 60 mg/kg, route oral; conditions: in vivo, 336 h
How it was run: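 Wistar Han rats dosed orally twice daily in 10% propylene glycol/20% PEG400/methylcellulose vehicle. Unbound plasma exposure measured on days 1 and 11.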

Rattus norvegicus [9] = test: Drug coverage index, ratio fAUC in Wistar Han rat at 6 mg/kg, po bid for 14 days to IC50 for LRRK2 […] phosphorylation in Wistar Han rat brain at 6 to 60 mg/kg, po bid for 14 days; type: ADME, organism-based; conditions: in vivo, 336 h
How it was run: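 Wistar Han rats (200–300 g, 8–11 weeks old) were dosed by oral gavage twice daily for 14 days. Vehicle was 10% propylene glycol/20% PEG400/70% 9.5% methocellulose.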

[10] = Cytotoxicity against human THLE cells by in-vitro ATP depletion assay; type: cell-based

## N#Cc1cccc(-c2c[nH]c3ncnc(N4CCOCC4)c23)c1
[1]
  CLint scaled: 36 mL/min/kg
[2]
  IC50: 22 nM
[3]
  Tmax: 22.8 min
Mus musculus
  fIC50: 103 nM
[4]
  MTD at 336 h: > 60 mg/kg/day
Rattus norvegicus [5]
  Activity: Non-toxic
Rattus norvegicus [6]
  fCmax: 86 nM
Rattus norvegicus [7]
  fCmax: 1050 nM
Rattus norvegicus [8]
  fAUC: 11.17 µM·h
Rattus norvegicus [9]
  Ratio: 2
[10]
  IC50: > 223000 nM
